Data: paper PMC12069892 (Acta Pharmaceutica Sinica. B, 2025)
pIC50: −log10 of the molar value. Values after ≈ are worked out from the molar mass of the structure shown.

Experiments:
P. aeruginosa DK2 [1] = test: MIC by micro broth dilution; type: cell-based, Pseudomonas aeruginosa; conditions: for MIC: Pseudomonas aeruginosa, DK2, 18 h, read-out: MIC, derivative alone, P. aeruginosa DK2, 18 h, 100% growth inhibition; for MIC, antibiotic alone: P. aeruginosa DK2
P. aeruginosa DK2 [2] = test: Oxidative stress; type: cell-based, Pseudomonas aeruginosa; conditions: PB 0.25 or 0.5 μg/mL; 15 or A22 4 or 8 μg/mL, with or without PB
How it was run: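 Culture diluted to 0.01 and treated with compounds. At OD600 1.0, 3 mL collected, washed in 1 mL PBS, then resuspended in PBS with 0.2 mol/L H2O2 and shaken 15 min at 37 ℃. Suspensions diluted 10^1–10^7 in PBS, 5 μL spotted onto LB agar, and incubated 37 ℃ for 1–2 days before colony counting.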

P. aeruginosa DK2 [3] = test: Intracellular NADH oxidase; type: cell-based, Pseudomonas aeruginosa
How it was run: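 Bacteria treated with compounds singly and in combination; 1 mL harvested at OD600 = 1.0. NOX activity measured with a commercial kit by its extraction method and expressed as relative activity.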

hERG potassium channels = hERG potassium channels (Homo sapiens, UniProt Q12809); test: hERG channel Qpatch assay; type: cell-based
P. aeruginosa DK2 [4] = test: Bacterial ATP level assay; type: cell-based, Pseudomonas aeruginosa
How it was run: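 Cells treated with compounds singly and in combination and harvested at OD600 = 1.0 (2 mL), centrifuged, then extraction solution added. Lysed by sonication in an ice bath; extract kept on ice. Absorbance read at 340 nm at 10 s and again after 3 min at 25 ℃ using a commercial ATP kit. ATP expressed relative to control.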

293 T = test: Mammalian cytotoxicity, CCK8; type: cell-based; conditions: Homo sapiens, HEK-293T, 24 h, read-out: 293 T IC50, CCK8, 1 day incubation
How it was run: (§1)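 Cells seeded at 10,000 per well in medium with 10% serum. Serially diluted compound added 24 h later and incubated 1 day. Viability measured with CCK8 reagent per kit instructions and expressed as percent of vehicle-treated cells (set to 100).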

[5] = Stability in liver microsomes; type: in vitro ADME, mouse
P. aeruginosa DK2 [6] = test: Time-kill assay; type: cell-based, Pseudomonas aeruginosa; conditions: for Effect on bacterial growth when used alone (time-kill): A22 10 or 20 μmol/L, PB 0.5 or 1 μg/mL
HUVEC = test: Mammalian cytotoxicity, CCK8; type: cell-based; conditions: Homo sapiens, 24 h, read-out: HUVEC IC50, CCK8, 1 day incubation
How it was run: as §1

P. aeruginosa DK2 [7] = test: Murine wound infection model; type: in vivo, BALB/c female mice; conditions: mouse
How it was run: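 Female mice, 6–8 weeks old and 20–22 g, were anesthetized with 4% chloral hydrate and shaved dorsally. A ~5 mm wound was made and inoculated with 30 μL DK2 (5 × 10^8 CFU). From 48 h post-infection, wounds received saline, polymyxin alone, or polymyxin plus test compound twice daily. Test compound was given in saline with 0.1% Tween 80 and polymyxin in saline. Wounds and body weight were monitored daily. Wound tissue was homogenized in sterile PBS and plated for CFU.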

Water solubility assay = type: physicochemical; conditions: thermodynamic from solid
How it was run: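 Standard curve made from methanol solutions (0.56–0.0011 mg/mL) using HPLC UV peak area at 254 nm. Excess solid stirred in water for 24 h to give a […] solution, then analysed by HPLC at 254 nm. Solubility calculated from the standard curve.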

CYP2C9 = CYP2C9 (Homo sapiens, UniProt P11712); test: Human CYP450 inhibition assay; type: in vitro ADME
CYP3A4 = CYP3A4 (Homo sapiens, UniProt P08684); test: Human CYP450 inhibition assay; type: in vitro ADME
CYP2D6 = CYP2D6 (Homo sapiens, UniProt P10635); test: Human CYP450 inhibition assay; type: in vitro ADME
CYP2C19 = CYP2C19 (Homo sapiens, UniProt P33261); test: Human CYP450 inhibition assay; type: in vitro ADME; conditions: Inhibition for CYP isoforms IC50, 2C19, human liver microsomes, 40 min
CYP1A2 = target: T1, CYP1A2 (Homo sapiens, UniProt P05177); test: Human CYP450 inhibition assay; type: in vitro ADME
T1 sequence (P05177 1-516): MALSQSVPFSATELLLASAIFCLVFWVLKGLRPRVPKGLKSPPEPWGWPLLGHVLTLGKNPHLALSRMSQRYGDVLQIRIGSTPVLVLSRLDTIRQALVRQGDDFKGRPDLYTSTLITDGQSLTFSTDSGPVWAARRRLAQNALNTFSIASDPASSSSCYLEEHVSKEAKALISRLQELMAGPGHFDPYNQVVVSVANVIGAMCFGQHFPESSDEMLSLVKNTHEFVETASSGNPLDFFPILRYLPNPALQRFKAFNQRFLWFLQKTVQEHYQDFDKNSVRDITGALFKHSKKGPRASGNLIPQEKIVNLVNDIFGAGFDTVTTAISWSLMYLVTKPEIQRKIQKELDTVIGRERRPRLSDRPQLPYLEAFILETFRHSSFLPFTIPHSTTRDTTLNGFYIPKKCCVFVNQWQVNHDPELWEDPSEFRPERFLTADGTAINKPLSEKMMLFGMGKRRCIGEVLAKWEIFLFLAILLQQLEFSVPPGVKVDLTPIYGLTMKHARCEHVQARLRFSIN

[8] = Plasma protein binding assay; type: in vitro ADME; conditions: human
How it was run: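 Equilibrium dialysis: compound-spiked plasma placed on the donor side, blank buffer on the receiver side, 5 h at 37 ℃; T0 plasma samples also taken. Donor and receiver aliquots matrix-matched with the opposite matrix. Quenched with acetonitrile containing internal standard, vortexed, centrifuged 4000×g 10 min, and supernatant diluted with water. Analysed by LC–MS/MS alongside reference compounds.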

CYP2B6 = target: T2, CYP2B6 (Homo sapiens, UniProt P20813); test: Human CYP450 inhibition assay; type: in vitro ADME
T2 sequence (P20813 1-491): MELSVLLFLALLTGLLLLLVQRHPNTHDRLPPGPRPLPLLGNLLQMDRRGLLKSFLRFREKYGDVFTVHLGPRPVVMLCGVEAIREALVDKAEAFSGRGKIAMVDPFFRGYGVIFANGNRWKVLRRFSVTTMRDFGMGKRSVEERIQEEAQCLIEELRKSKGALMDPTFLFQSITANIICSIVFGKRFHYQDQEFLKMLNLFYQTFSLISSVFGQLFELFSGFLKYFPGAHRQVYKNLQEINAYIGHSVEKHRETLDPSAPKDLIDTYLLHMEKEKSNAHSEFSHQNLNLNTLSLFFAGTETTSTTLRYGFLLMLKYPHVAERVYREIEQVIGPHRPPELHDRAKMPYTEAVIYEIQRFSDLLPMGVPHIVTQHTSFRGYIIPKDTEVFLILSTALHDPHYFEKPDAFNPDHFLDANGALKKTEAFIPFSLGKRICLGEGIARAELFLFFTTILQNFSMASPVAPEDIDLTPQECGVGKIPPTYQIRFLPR

P. aeruginosa DK2 [9] = test: Biofilm production assay; type: cell-based, Pseudomonas aeruginosa
How it was run: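 Overnight LB culture (37 ℃, 200 rpm) diluted to OD600 0.01 and treated with compound alone or with polymyxin B. Cells inoculated 1:100 into CPG medium and grown 24 h at 37 ℃, then stained 30 min with 0.1% crystal violet. After water rinses and 1 h air drying, dye solubilised in 95% ethanol; OD570 read. For imaging, coverslip biofilms washed with PBS (pH 7.2), dried 60 ℃ 30 min, stained 15 min with acridine orange/ethidium bromide and examined by confocal microscopy.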

P. aeruginosa DK2 [10] = test: Intracellular ROS detection; type: cell-based, Pseudomonas aeruginosa; conditions: alone and in combination with PB
How it was run: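 Drug-treated bacteria collected and suspended in DCFH-DA (final 10 μmol/L), then incubated 20 min at 37 ℃. Cells resuspended in LB, centrifuged 5000 rpm for 5 min and washed to remove free probe. Fluorescence read at 488 nm excitation and 525 nm emission.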

P. aeruginosa PAO1 = test: C. elegans liquid medium killing and rescue assay; type: in vivo, Caenorhabditis elegans
CYP2C8 = target: T3, CYP2C8 (Homo sapiens, UniProt P10632); test: Human CYP450 inhibition assay; type: in vitro ADME
T3 sequence (P10632 1-490): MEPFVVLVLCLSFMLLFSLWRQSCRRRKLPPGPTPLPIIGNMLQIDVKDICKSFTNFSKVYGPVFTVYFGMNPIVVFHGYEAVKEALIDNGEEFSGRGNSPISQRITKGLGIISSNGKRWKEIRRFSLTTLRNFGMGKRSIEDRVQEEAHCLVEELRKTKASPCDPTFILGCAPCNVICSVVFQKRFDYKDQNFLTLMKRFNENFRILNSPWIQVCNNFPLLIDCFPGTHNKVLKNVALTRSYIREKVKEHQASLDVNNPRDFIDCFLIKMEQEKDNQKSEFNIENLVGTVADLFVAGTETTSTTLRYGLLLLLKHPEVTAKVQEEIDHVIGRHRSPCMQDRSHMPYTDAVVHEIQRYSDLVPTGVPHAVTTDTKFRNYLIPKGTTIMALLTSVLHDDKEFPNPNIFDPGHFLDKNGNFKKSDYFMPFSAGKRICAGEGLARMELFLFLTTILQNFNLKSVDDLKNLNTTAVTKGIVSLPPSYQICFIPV

[11] = Stability in liver microsomes; type: in vitro ADME, human
P. aeruginosa DK2 [12] = test: Resistance assay by serial passaging; type: cell-based, Pseudomonas aeruginosa; conditions: passaged with PB alone (64 μg/mL); start 256 μg/mL

Sequence of CYP2D6 (P10635 whole entry, canonical isoform): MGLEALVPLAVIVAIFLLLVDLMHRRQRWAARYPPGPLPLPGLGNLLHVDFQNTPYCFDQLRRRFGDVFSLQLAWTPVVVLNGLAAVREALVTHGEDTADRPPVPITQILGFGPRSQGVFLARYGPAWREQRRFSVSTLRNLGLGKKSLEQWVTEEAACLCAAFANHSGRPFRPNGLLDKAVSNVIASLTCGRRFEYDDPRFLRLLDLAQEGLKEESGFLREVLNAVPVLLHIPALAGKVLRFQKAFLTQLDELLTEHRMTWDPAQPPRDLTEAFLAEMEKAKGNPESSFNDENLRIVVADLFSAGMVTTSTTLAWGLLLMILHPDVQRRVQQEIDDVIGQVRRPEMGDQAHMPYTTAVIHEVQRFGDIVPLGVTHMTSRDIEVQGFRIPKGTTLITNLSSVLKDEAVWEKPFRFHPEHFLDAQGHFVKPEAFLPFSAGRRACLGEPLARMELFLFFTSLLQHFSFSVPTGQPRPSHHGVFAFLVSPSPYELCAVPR
Sequence of CYP2C9 (P11712 whole entry): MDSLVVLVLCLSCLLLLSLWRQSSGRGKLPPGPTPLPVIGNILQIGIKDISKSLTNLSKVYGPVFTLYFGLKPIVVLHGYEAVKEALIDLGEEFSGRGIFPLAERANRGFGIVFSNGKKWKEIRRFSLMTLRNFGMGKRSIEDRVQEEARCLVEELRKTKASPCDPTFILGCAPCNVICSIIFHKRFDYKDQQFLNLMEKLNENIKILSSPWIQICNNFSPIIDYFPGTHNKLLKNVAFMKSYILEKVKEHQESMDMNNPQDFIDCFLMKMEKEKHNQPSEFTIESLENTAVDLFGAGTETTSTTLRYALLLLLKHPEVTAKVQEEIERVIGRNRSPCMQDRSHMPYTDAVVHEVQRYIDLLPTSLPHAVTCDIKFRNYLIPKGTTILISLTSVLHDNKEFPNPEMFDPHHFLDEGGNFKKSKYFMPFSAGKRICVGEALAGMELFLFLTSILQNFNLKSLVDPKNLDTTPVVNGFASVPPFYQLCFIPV
Sequence of CYP3A4 (P08684 whole entry): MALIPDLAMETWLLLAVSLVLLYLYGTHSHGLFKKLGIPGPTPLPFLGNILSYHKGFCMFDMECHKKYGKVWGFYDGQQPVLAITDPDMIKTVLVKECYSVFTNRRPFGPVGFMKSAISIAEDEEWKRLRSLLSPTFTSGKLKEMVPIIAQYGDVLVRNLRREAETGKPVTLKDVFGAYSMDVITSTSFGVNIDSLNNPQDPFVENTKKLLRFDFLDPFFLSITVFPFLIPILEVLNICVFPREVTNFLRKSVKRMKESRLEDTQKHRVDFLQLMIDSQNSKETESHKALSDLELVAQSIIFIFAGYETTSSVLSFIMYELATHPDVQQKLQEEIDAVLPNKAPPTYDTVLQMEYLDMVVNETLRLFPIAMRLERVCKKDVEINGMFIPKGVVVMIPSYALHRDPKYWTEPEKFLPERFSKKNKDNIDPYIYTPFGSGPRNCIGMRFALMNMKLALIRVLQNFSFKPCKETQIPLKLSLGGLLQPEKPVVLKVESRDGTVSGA
Sequence of hERG potassium channels (Q12809 whole entry): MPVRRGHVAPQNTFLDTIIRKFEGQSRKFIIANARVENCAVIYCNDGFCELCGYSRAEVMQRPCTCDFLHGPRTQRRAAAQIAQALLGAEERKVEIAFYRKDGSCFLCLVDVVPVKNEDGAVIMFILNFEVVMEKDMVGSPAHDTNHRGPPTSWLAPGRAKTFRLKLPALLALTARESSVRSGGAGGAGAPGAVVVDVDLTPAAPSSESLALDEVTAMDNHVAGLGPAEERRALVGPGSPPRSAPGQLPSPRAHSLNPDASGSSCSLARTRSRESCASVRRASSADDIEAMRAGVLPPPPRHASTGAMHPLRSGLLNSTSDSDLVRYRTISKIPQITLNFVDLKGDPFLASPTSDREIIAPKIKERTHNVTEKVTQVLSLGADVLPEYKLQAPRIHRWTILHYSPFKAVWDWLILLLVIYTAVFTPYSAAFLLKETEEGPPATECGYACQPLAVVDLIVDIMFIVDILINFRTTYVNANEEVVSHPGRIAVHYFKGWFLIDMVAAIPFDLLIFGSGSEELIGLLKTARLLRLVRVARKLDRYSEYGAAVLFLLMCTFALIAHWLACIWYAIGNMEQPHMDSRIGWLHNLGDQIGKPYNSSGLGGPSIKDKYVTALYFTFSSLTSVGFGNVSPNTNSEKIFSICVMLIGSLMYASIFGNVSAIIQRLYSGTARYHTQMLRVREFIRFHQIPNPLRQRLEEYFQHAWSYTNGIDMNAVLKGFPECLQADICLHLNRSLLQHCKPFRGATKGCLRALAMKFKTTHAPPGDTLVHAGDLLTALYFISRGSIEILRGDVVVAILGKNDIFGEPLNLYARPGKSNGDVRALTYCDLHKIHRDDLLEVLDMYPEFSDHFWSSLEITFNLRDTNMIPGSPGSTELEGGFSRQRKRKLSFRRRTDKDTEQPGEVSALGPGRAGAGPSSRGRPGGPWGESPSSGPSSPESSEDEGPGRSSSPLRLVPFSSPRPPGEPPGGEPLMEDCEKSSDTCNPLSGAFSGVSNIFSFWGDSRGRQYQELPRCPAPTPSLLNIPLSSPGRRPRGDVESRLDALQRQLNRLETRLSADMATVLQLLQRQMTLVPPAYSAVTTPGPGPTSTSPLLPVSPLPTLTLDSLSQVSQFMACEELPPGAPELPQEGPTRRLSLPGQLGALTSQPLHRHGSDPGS
Sequence of CYP2C19 (P33261 whole entry, canonical isoform): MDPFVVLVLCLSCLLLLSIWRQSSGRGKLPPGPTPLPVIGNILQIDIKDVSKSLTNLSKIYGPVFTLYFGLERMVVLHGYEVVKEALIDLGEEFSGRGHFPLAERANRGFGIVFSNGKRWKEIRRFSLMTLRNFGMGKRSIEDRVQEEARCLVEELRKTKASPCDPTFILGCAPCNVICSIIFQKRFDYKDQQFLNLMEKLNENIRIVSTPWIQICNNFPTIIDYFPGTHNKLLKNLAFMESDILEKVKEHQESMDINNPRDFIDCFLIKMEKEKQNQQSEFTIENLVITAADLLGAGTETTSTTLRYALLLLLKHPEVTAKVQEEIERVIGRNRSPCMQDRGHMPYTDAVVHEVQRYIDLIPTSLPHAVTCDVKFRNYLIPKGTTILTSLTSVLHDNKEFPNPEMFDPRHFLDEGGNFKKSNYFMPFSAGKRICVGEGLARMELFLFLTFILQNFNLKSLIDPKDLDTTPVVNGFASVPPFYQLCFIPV

O=C(NNc1ccc([N+](=O)[O-])cc1Cl)c1cc(F)ccc1O [A3]
MIC (P. aeruginosa DK2 [1]): 50 to 100 µM (≈ 16.3 to 32.6 µg/mL)

O=C(Nc1ccc([N+](=O)[O-])cc1O)c1cc(F)ccc1O [A20]
MIC (P. aeruginosa DK2 [1]): 50 to 100 µM (≈ 14.6 to 29.2 µg/mL)

O=C(Nc1ccc(C(F)(F)F)cc1C(F)(F)F)c1cc(F)ccc1O [A22]
CFU under oxidative stress (H2O2) (P. aeruginosa DK2 [2]): significantly reduced CFU
NOX activity, compound alone (P. aeruginosa DK2 [3]): significantly increased
NOX activity, in combination with PB (P. aeruginosa DK2 [3]): further significant increase
pIC50 (hERG potassium channels): 5.16
ATP levels, monotherapy (P. aeruginosa DK2 [4]): reduced ATP levels
Reduction in ATP levels, combined with PB (P. aeruginosa DK2 [4]): even more pronounced
pIC50 (293 T): < 3.82
MLM Remaining (t = 1 h) ([5]; mouse liver microsomes): 46.31%
half-life ([5]; mouse, liver microsomes, pH 7.4): 54.4 min
Time of complete inhibition of bacterial growth (P. aeruginosa DK2 [6]; A22 10 μmol/L with PB 1 μg/mL): 36 h
Time of complete inhibition of bacterial growth (P. aeruginosa DK2 [6]; A22 20 μmol/L with PB 1 μg/mL): 24 h
Effect on bacterial growth when used alone (time-kill) (P. aeruginosa DK2 [6]): neither A22 (10 μmol/L = 3.67 μg/mL, or 20 μmol/L = 7.34 μg/mL) nor PB (0.5 or 1 μg/mL) significantly affected bacterial growth
Time of first substantial reduction in CFUs (P. aeruginosa DK2 [6]; A22 combined with PB): 2 h
pIC50 (HUVEC): < 3.82
Bacterial load in infected wounds, combination (P. aeruginosa DK2 [7]; A22 10 mg/kg and PB 1 mg/kg, versus control and monotherapy): significantly reduced bacterial loads in the infected wounds
Bacterial load in infected wounds, monotherapy (P. aeruginosa DK2 [7]; A22 10 mg/kg or PB 1 mg/kg, after 7 days of treatment): neither A22 monotherapy (10 mg/kg) nor PB monotherapy (1 mg/kg) exhibited significant antibacterial effects
solubility at 24 h (Water solubility assay): 4 µg/mL (≈ 10.9 µM)
pIC50 (CYP2C9): 6.54
pIC50 (CYP3A4): < 4.48
pIC50 (CYP2D6): 5.73
pIC50 (CYP2C19): 4.69
pIC50 (CYP1A2): 5.21
fraction unbound at 5 h [8]: 0.0206
pIC50 (CYP2B6): < 4.48
Inhibitory effect on biofilm formation, combination (P. aeruginosa DK2 [9]; 8 μg/mL A22 with 0.25 or 0.5 μg/mL PB): significantly enhanced
Biofilm formation, A22 alone (P. aeruginosa DK2 [9]; 4 and 8 μg/mL, crystal violet and CLSM): potent inhibitory activity against biofilm formation
ROS levels (P. aeruginosa DK2 [10]): significantly elevating ROS levels
Survival of PAO1-infected worms, combination (P. aeruginosa PAO1; 8 μg/mL A22 and 8 μg/mL PB): synergistically extended the lifespan of the worms
Survival of PAO1-infected worms, monotherapy (P. aeruginosa PAO1; C. elegans N2 infected with P. aeruginosa PAO1): neither A22 nor PB had significant therapeutic effects
pIC50 (CYP2C8): 5.58
MIC (P. aeruginosa DK2 [1]): > 1000 µM
HLM Remaining (t = 1 h) ([11]; human liver microsomes): 23.96%
half-life ([11]; human, liver microsomes, pH 7.4): 29.1 min

O=C(Nc1ccc([N+](=O)[O-])cc1C(F)(F)F)c1cc(F)ccc1O [A25]
MIC (P. aeruginosa DK2 [1]): 50 to 100 µM (≈ 17.2 to 34.4 µg/mL)

Colistin [reference compound]
MIC, antibiotic alone (P. aeruginosa DK2 [1]): > 256 µg/mL

Polymyxin B [reference compound]
CFU under oxidative stress (H2O2) (P. aeruginosa DK2 [2]): did not reduce CFU
Effect on bacterial growth when used alone (time-kill) (P. aeruginosa DK2 [6]): neither A22 (10 μmol/L = 3.67 μg/mL, or 20 μmol/L = 7.34 μg/mL) nor PB (0.5 or 1 μg/mL) significantly affected bacterial growth
MIC, antibiotic alone (P. aeruginosa DK2 [1]): 256 µg/mL
MIC of PB after 14 generations (P. aeruginosa DK2 [12]): 1024 µg/mL
